# Screening results as filed in PubChem BioAssay.
# PMI activator: phosphomannose isomerase (human) activation; P34949; purified human PMI, coupled resazurin fluorescence, 20 min; active compounds read high; 1 = vehicle control, 0 substrate-free wells; activation factor at 20 µM; hit rate 0.005% among 190,000; AID 1214;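 active means activation factor of 2 or more at 20 µM, relative to plate controls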
# ROMK primary: modulates human ROMK potassium channel activity. B-score at 10 µM. hit rate 2% among 130,000. Tet-inducible ROMK, thallium flux fluorescence; actives lie on both sides;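 active means signal ratio slope over the read window, or its plate-corrected B-score, at least 3 SD from the plate mean, either direction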;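 further: B-score of the F/F0 ratio slope over 7 to 12 s after thallium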
# ABCB1 inh: inhibitors of human ABCB1 transporter, ABCG2 counter-screen | P08183 | CCRF-Adr cells, JC-1 efflux, flow cytometry | inhibition, % at 6.6 µM | hit rate 0.067% among 190,000 | AID 1326; in the data active means inhibition above about 40%;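 further: higher value means more JC-1 retained so stronger ABCB1 efflux block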
# KCC2 mod: modulators of human KCC2 chloride dependent transport; Q9H2X9; KCC2 cells, thallium flux FluoZin-2 fluorescence; B-score of Tl+ flux slope (higher = more flux/activation; lower = inhibition) at 10 µM; hit rate 2.2% among 190,000;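 active means thallium flux slope and its plate-corrected score both differing from the plate sample mean at a set confidence after two filtering rounds, in either direction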;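 further: slope of fluorescence scaled to starting intensity during 10 to 20 s after thallium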
# PMI act satM6P: increases human PMI activity with near-saturating mannose 6-phosphate. P34949. activation factor at 20 µM. hit rate 0.34% among 190,000. coupled PMI enzyme assay, resazurin fluorescence, 20 min; active compounds read high; 1 = untreated enzyme, 0 = substrate-free blank;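 active means activation factor of 2 or more at 20 µM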
#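 Technique: Diaphorase-driven resazurin-to-resorufin fluorescence, excitation 544, emission 590 nm | Assay system: Human PMI in coupled enzyme assay | Times: Enzyme reaction with compound 20 min at room temperature | Medium: HEPES-buffered pH 7.4 with magnesium and detergent | Reagent: Mannose-6-phosphate 1.0 mM (near-saturating) plus 0.22 mM NADP+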
# ABCG2 inh: blocks JC-1 efflux by human ABCG2 transporter. Q9UNQ0. IgMXP3 cells, flow cytometry. inhibition, % at 6.6 µM. hit rate 0.1% among 190,000;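 active means inhibition above 80%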
# Target sequence (Q9UNQ0 whole entry, looked up): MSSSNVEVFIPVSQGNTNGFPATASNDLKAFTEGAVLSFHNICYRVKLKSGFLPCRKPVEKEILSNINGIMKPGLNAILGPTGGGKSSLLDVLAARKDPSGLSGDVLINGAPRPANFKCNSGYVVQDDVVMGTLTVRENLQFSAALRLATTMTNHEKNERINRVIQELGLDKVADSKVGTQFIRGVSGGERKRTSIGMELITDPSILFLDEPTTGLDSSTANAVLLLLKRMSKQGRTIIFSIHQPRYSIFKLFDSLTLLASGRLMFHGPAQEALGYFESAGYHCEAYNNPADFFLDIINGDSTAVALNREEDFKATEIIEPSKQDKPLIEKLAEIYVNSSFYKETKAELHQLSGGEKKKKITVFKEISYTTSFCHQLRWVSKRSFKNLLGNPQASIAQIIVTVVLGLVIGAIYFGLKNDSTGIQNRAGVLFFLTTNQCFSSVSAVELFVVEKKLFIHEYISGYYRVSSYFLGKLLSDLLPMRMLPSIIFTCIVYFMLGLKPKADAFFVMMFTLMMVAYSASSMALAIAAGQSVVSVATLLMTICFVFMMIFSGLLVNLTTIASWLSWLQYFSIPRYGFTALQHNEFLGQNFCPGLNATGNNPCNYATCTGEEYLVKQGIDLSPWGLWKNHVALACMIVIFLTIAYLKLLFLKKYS
#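 Test system: IgMXP3 cells (ABCG2) mixed with DDAO far-red-labelled CCRF-Adr cells (ABCB1). Reagent: JC-1 transporter substrate. Compound dosing: single test compound dose, 6.6 µM final. Times: 10 min compound exposure, 25 °C. Detection: flow cytometry of retained JC-1 fluorescence. Read-out basis: efflux inhibition in percent versus controls. Controls: nicardipine and DMSO wells.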
# KCC2 secondary: confirmation of human KCC2 transport modulators; AID 1713; shares compounds with KCC2 mod; hit rate 15% among 3,700; normalised thallium flux (F/F0 slope) at 10 µM; HEK293-KCC2, thallium flux, FluoZin2 fluorescence; active compounds read high;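 active means thallium flux slope above the same plate's solvent-only control mean plus 3 SD; inconclusive means the two replicate wells disagree; inactive means no significant difference from solvent-only control wells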
# KCC2 bumet counter: thallium flux despite bumetanide block in KCC2 cells, secondary assay 3 | shares compounds with KCC2 mod | HEK293-KCC2 + bumetanide/ouabain, thallium flux FluoZin2; active compounds read high | normalized thallium flux at 10 µM | hit rate 49% among 3,700 | AID 1714;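 active means thallium entry rate above the same plate's blocked-transporter control wells by more than 3 SD; inconclusive means the two repeat wells disagree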;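 further: raw slope of fluorescence over initial fluorescence between 10 and 20 s after thallium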
# KCC2 secondary2: confirmation of human KCC2 transport modulators | shares compounds with KCC2 mod | HEK293-KCC2, thallium flux FluoZin2 fluorescence; actives lie on both sides; F/F0 rise rate, 10–20 s post-thallium | normalized thallium flux at 10 µM | hit rate 23% among 3,700 | AID 1715;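 active means thallium flux slope more than 3 SD above or below the plate's solvent-only control mean, mostly below; inconclusive means the two repeat wells disagreed; inactive means no significant shift from solvent-only controls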
# HEK counter1: parental HEK flux effect, counter-screen; hit rate 46% among 3,700; HEK293 parental cells, thallium flux FluoZin2, ouabain; baseline-ratio fluorescence slope, 10–20 s after thallium; AID 1716; shares compounds with KCC2 mod; thallium flux rate (normalised fluorescence) at 10 µM;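 active means thallium flux rate significantly above the same plate's solvent-only control wells, beyond their mean plus 3 SD; inconclusive means the two replicate wells gave conflicting results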
# KCC2 ouabain: modulates human KCC2 on retest with ouabain | raw Tl+ flux slope (below DMSO = inhibition, above = activation) at 10 µM | HEK293-KCC2, thallium flux FluoZin2 fluorescence; bidirectional: low = inhibitor, high = activator | hit rate 48% among 3,700 | shares compounds with KCC2 mod;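 active means thallium flux slope beyond 3 SD from same-plate DMSO control mean in most replicates, usually higher, sometimes lower; inconclusive means repeat tests gave conflicting results; inactive means no significant difference from controls in most replicates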;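 further: slope of initial-normalized fluorescence between seconds 10 and 20 after thallium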
# HEK counter2: parental HEK flux effect, counter-screen 2; shares compounds with KCC2 mod; HEK293 parental, thallium flux FluoZin-2 fluorescence slope; thallium flux slope at 10 µM; hit rate 33% among 3,700; AID 1718;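 active means thallium flux slope above the same plate's solvent-control mean plus 3 SD in both duplicate wells; inconclusive means duplicate wells that disagreed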;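 further: run without ouabain in cells lacking the KCC2 cotransporter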
# Numbers stand for hits; 0 = inactive; ? = inconclusive; - = not tested or not shown. This is a sample that favours compounds with a hit; in the whole collection about 3.3% have one here.
SMILES,PMI activator,ROMK primary,ABCB1 inh,KCC2 mod,PMI act satM6P,ABCG2 inh,KCC2 secondary,KCC2 bumet counter,KCC2 secondary2,HEK counter1,KCC2 ouabain,HEK counter2
CCC(=O)N(CCC(c1ccc(C)cc1)c1ccco1)Cc1ccco1 (centres undefined),-,-,-,0,-,-,-,-,-,-,-,-
CC(C)Cc1cc(C(=O)Nc2sc3c(c2C#N)CCC3)no1,0,-,0,4.8,0,0,0,0.017,0,0.0174,0.0272,0.014
O=C(CN1C(=O)S/C(=C\C=C\c2ccccc2)C1=O)Nc1ccccc1C(=O)O,-,0,-,-5.88,-,-,0,0,?,?,0.0145,0
CCC(=O)Nc1sc2c(c1C#N)CCCCC2,0,0,0,0,0,0,-,-,-,-,-,-
COc1ccc(/C(C)=N/NC(=S)Nc2cc(C)ccc2C)cc1,0,0,0,25,0,0,0,0.048,0.046,0.036,0.041,0.038
CN(CCO)c1cc(Sc2nc3ccccc3s2)c2nonc2c1[N+](=O)[O-],0,-,0,-,0,0,0,0.015,0,0.0143,?,0.0169
C=CCn1c(SCC(=O)Nc2cccc3ccccc23)nnc1-c1cnccn1,0,-,0,-3,0,0,0,?,0,0,0,0
CS(=O)(=O)N(CC(=O)N1CCC(C(N)=O)CC1)c1ccc(Oc2ccccc2)cc1,0,0,0,0,0,0,-,-,-,-,-,-
CCNC(=S)N=Nc1c(O)[nH]c2ccc([N+](=O)[O-])cc12,0,0,0,5.05,0,0,0,0.0222,0,0.013,0,?
C=CCn1c(Cc2cccs2)nnc1SCC(=O)c1ccc(F)cc1,0,-,0,-4.1,0,0,0,0,0,0,0.015,0
Cc1cccc(Nc2nnc(SCC(=O)c3ccc(Br)s3)s2)c1C,0,0,0,-4.3,0,0,?,?,0.027,0,0.011,0
O=C(CN1C(=O)CSc2ccc(S(=O)(=O)N3CCOCC3)cc21)NCc1cccnc1,0,0,0,0,0,0,-,-,-,-,-,-
CCOC(=O)/C(C)=N/NC(=O)c1cccc([N+](=O)[O-])c1,0,-,0,32,0,0,0,0.026,0.04,0.027,0.034,0.022
Cc1ccc(C(=O)Cn2c(C(=O)/C=C/c3ccccc3)nc3ccccc32)cc1,0,-,0,0,0,0,-,-,-,-,-,-
CC(C)c1ccc2[nH]c(O)c(N=NC(=S)NCCc3ccccc3)c2c1,0,-,0,0,0,0,-,-,-,-,-,-
COc1cccc(CN2C[C@]34C=C[C@@H](C[C@@H]3S2(=O)=O)O4)c1,-,-,-,0,-,-,-,-,-,-,-,-
O=[N+]([O-])c1ccc(S(=O)(=O)NCCc2cn3ccccc3n2)cc1,0,0,0,0,0,0,-,-,-,-,-,-
O=C(Nc1cc(S(=O)(=O)N2CCCCC2)ccc1Cl)c1ccccc1NS(=O)(=O)c1ccc(F)cc1,0,0,0,-4.8,0,0,0,0,?,0,?,0
Cc1ccc(C(=O)NC(=S)NCc2ccco2)cc1,0,0,0,19,0,0,0.014,0.022,0,0.027,0.029,0.016
C=CCC1(CC=C)CCCN1Cc1nc(COc2ccccc2)no1,-,-,-,0,-,-,-,-,-,-,-,-
CCNC(=S)N/N=C(\C)c1ccc2ccccc2c1,0,0,0,20,0,0,0,0.033,0,?,0.031,0
CCOc1ccc(-c2nc(C#N)c(NCc3ccc4c(c3)OCO4)o2)cc1,0,-,0,0,0,0,-,-,-,-,-,-
CCOC(=O)Cc1csc(NC(=O)c2cc3c(s2)CCCC3)n1,0,0,0,0,0,0,-,-,-,-,-,-
O=C(Nc1ccc(-c2nc3ccccc3[nH]2)cc1)c1ccccc1NS(=O)(=O)c1ccc(F)cc1,0,0,0,-4.6,0,0,0,0,0,0,0.015,0
Cc1ccc(C)c(OCCCN2CCCC2)c1,0,-,0,0,0,0,-,-,-,-,-,-
SMILES,PMI activator,ROMK primary,ABCB1 inh,KCC2 mod,PMI act satM6P,ABCG2 inh,KCC2 secondary,KCC2 bumet counter,KCC2 secondary2,HEK counter1,KCC2 ouabain,HEK counter2
C/C(=N\NC(=O)c1ccc(Cl)cc1)c1cccs1,0,0,0,25.2,0,0,0,0.0396,0.0496,0.0337,0.0406,0.029
Cc1ccc2cc(C)c3nnc(SCc4ccc(C(=O)O)cc4)n3c2c1C,-,0,-,3.14,-,-,0,0.00866,0,0.0108,0,0.0127
Cc1nnc(SCC(=O)Nc2cccc(S(=O)(=O)N(C)c3ccccc3)c2)s1,0,-,0,0,0,0,-,-,-,-,-,-
Cc1ccc(NC2=C(C(=O)c3ccccc3)N(C)S(=O)(=O)c3ccccc32)cc1,0,-,0,-,0,0,-,-,-,-,-,-
Fc1ccccc1NC(=S)NNc1ncc(C(F)(F)F)cc1Cl,0,0,0,6.9,0,0,0,0.052,0,0.011,?,0.01
Cc1cc(C)c(CN2CCC(CO)(CCOc3ccccc3)CC2)cc1C,0,0,0,-,0,0,-,-,-,-,-,-
C/C(=C\c1ccc(C)o1)C(=O)c1c(C)cc(C)[nH]c1=O,0,0,0,0,0,0,-,-,-,-,-,-
O=C1CSC(=Nc2ccccc2)N1,0,0,0,5.7,0,0,0,?,0,0,0,?
Cc1ccc([N+](=O)[O-])cc1NC(=O)CN1CCC(C)CC1,0,0,0,0,0,0,-,-,-,-,-,-
CCc1ccc(C2C(C(=O)O)c3ccccc3C(=O)N2C)cc1 (centres undefined),0,0,0,0,0,0,-,-,-,-,-,-
O=C(CSc1nnc2ccccn12)Nc1nsc(-c2ccccc2)n1,0,0,0,0,0,0,-,-,-,-,-,-
CCc1ccccc1N1CC(C(=O)O)CC1=O (centres undefined),0,0,0,0,0,0,-,-,-,-,-,-
O=C(NC(=S)Nc1ccccc1O)c1ccc(Cl)cc1Cl,0,0,0,5.2,0,0,0,0.013,0,0.013,?,0.013
COc1cc(/C=C2\SC(c3ccc(C)cc3)=NC2=O)cc(OC)c1OC,0,-,0,-,0,0,-,-,-,-,-,-
O=C(CSc1nc2cc(Cl)ccc2s1)c1cc2ccccc2o1,0,0,0,4.5,0,0,0.025,0.055,0,0.031,0.048,0.017
COc1ccc(-n2cc(-c3ccc(Cl)cc3)[nH]c2=S)cc1,-,-,-,5.7,-,-,0.025,0.013,0,0.0093,0,0
O=C(CSc1nccc(=O)[nH]1)NN(c1ccccc1)c1ccccc1,0,0,0,0,0,0,-,-,-,-,-,-
